Data taken from ChEMBL document CHEMBL3525968, “Use of transporter knockdown Caco-2 cells to investigate the in vitro efflux of statin drugs” (Drug Metab Dispos, 2011).

How the values were obtained:
[1] = Apparent permeability of the compound in vector transfected human Caco2 cells at 10 uM up to 120 mins by reverse-phase liquid chromatography with triple-quadrupole tandem mass spectrometry analysis; type: ADME, cell-based; conditions: caco-2, 2 h
[2] = Apparent permeability of the compound in MRP2 knockdown human Caco2 cells at 10 uM up to 120 mins by reverse-phase liquid chromatography with triple-quadrupole tandem mass spectrometry analysis; type: ADME, cell-based; conditions: caco-2, 2 h
P-gp [3] = experiment: Apparent permeability from basolateral to apical side of P-gp knockdown human Caco2 cells at 10 uM up to 120 mins by reverse-phase liquid chromatography with triple-quadrupole tandem mass spectrometry analysis; type: ADME, cell-based, Caco-2
How it was run: (§1)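 Knockdown verified by real-time PCR. Cells grown 3 weeks on collagen-coated polycarbonate Transwells. Bidirectional transport of 10 µM compound in HBSSg pH 7.4, with atenolol and propranolol co-dosed. Receiver sampled at 30–120 min, analysed by LC-MS/MS. Mean ± S.D., n = 3.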

[4] = Apparent permeability of the compound in BCRP knockdown human Caco2 cells at 10 uM up to 120 mins by reverse-phase liquid chromatography with triple-quadrupole tandem mass spectrometry analysis; type: ADME, cell-based; conditions: caco-2, 2 h
MRP2 [5] = experiment: Apparent permeability from basolateral to apical side of MRP2 knockdown human Caco2 cells at 10 uM up to 120 mins by reverse-phase liquid chromatography with triple-quadrupole tandem mass spectrometry analysis; type: ADME, cell-based, Caco-2; how it was run: as §1
BCRP [6] = experiment: Apparent permeability from basolateral to apical side of BCRP knockdown human Caco2 cells at 10 uM up to 120 mins by reverse-phase liquid chromatography with triple-quadrupole tandem mass spectrometry analysis; type: ADME, cell-based, Caco-2; how it was run: as §1
[7] = Apparent permeability from basolateral to apical side of vector transfected human Caco2 cells at 10 uM up to 120 mins by reverse-phase liquid chromatography with triple-quadrupole tandem mass spectrometry analysis; type: ADME, cell-based; conditions: Caco-2; how it was run: as §1
[8] = Apparent permeability of the compound in P-gp knockdown human Caco2 cells at 10 uM up to 120 mins by reverse-phase liquid chromatography with triple-quadrupole tandem mass spectrometry analysis; type: ADME, cell-based; conditions: caco-2, 2 h
[9] = Apparent permeability from basolateral to apical side of human Caco2 cells up to 120 mins by Michaelis-Menten equation analysis; type: ADME, cell-based, Caco-2
MRP2 [10] = experiment: Efflux ratio of permeability from […] side in MRP2 knockdown human Caco2 cells at 10 uM up to 120 mins by reverse-phase liquid chromatography with triple-quadrupole tandem mass spectrometry analysis; type: ADME, cell-based, Caco-2
How it was run: (§2)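 Caco-2 cells stably carrying lentiviral shRNA against MRP2 or non-targeting shRNA (vector control), kept under 10 µg/mL puromycin, knockdown confirmed by real-time PCR. Cells seeded at 60,000 cells/cm2 on collagen-coated polycarbonate Transwell membranes and grown 3 weeks. HBSS with 10 mM HEPES, 15 mM glucose, pH 7.4. Substrate at 10 µM, dosed apical or basolateral. Receiver sampled at 30, 60, 90, 120 min. Quantified by LC-MS/MS. Papp = VR/(A×C0)×dC/dt.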

BCRP [11] = experiment: Apparent permeability from apical to basolateral side of BCRP knockdown human Caco2 cells at 10 uM up to 120 mins by reverse-phase liquid chromatography with triple-quadrupole tandem mass spectrometry analysis; type: ADME, cell-based, Caco-2
How it was run: as §1, with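 “Caco-2 (CRL-2102) stably transduced with lentiviral shRNA against P-gp, BCRP or MRP2, or non-targeting shRNA vector control, kept under 10 µg/mL puromycin. Knockdown” for “Knockdown”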

[12] = Apparent permeability from apical to basolateral side of vector transfected human Caco2 cells at 10 uM up to 120 mins by reverse-phase liquid chromatography with triple-quadrupole tandem mass spectrometry analysis; type: ADME, cell-based; conditions: Caco-2; how it was run: as §2
[13] = Efflux ratio of permeability from […] side in BCRP knockdown human Caco2 cells at 10 uM up to 120 mins by reverse-phase liquid chromatography with triple-quadrupole tandem mass spectrometry analysis relative to vector transfected cells; type: ADME, cell-based; conditions: caco-2, 2 h
How it was run: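 Efflux ratio (B-A over A-B Papp) measured in shRNA knockdown Caco-2 monolayers and in non-targeting vector-control monolayers, both under puromycin selection. 10 µM compound in HBSSg pH 7.4. Receiver sampled 30–120 min, LC-MS/MS. Each knockdown ratio is expressed as a percentage of the vector-control ratio.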

[14] = Efflux ratio of permeability from […] side in BCRP knockdown human Caco2 cells at 10 uM up to 120 mins by reverse-phase liquid chromatography with triple-quadrupole tandem mass spectrometry analysis; type: ADME, cell-based; conditions: caco-2, 2 h
How it was run: as §1, with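 “Caco-2 (CRL-2102) stably transduced with lentiviral shRNA against P-gp, BCRP or MRP2, or non-targeting shRNA vector control, kept under 10 µg/mL puromycin. Knockdown” for “Knockdown”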

P-gp [15] = experiment: Apparent permeability from apical to basolateral side of P-gp knockdown human Caco2 cells at 10 uM up to 120 mins by reverse-phase liquid chromatography with triple-quadrupole tandem mass spectrometry analysis; type: ADME, cell-based, Caco-2
How it was run: as §1, with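 “Caco-2 (CRL-2102) stably transduced with lentiviral shRNA against P-gp, BCRP or MRP2, or non-targeting shRNA vector control, kept under 10 µg/mL puromycin. Knockdown” for “Knockdown”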

MRP2 [16] = experiment: Apparent permeability from apical to basolateral side of MRP2 knockdown human Caco2 cells at 10 uM up to 120 mins by reverse-phase liquid chromatography with triple-quadrupole tandem mass spectrometry analysis; type: ADME, cell-based, Caco-2; how it was run: as §2
[17] = Efflux ratio of permeability from […] side in MRP2 knockdown human Caco2 cells at 10 uM up to 120 mins by reverse-phase liquid chromatography with triple-quadrupole tandem mass spectrometry analysis relative to vector transfected cells; type: ADME, cell-based; conditions: caco-2, 2 h; how it was run: as §2
[18] = Efflux ratio of permeability from […] side in P-gp knockdown human Caco2 cells at 10 uM up to 120 mins by reverse-phase liquid chromatography with triple-quadrupole tandem mass spectrometry analysis; type: ADME, cell-based; conditions: caco-2, 2 h
How it was run: as §1, with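 “Caco-2 (CRL-2102) stably transduced with lentiviral shRNA against P-gp, BCRP or MRP2, or non-targeting shRNA vector control, kept under 10 µg/mL puromycin. Knockdown” for “Knockdown”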

For `CC(C)c1nc(N(C)S(C)(=O)=O)nc(-c2ccc(F)cc2)c1/C=C/[C@@H](O)C[C@@H](O)CC(=O)[O-].CC(C)c1nc(N(C)S(C)(=O)=O)nc(-c2ccc(F)cc2)c1/C=C/[C@@H](O)C[C@@H](O)CC(=O)[O-].[Ca+2]` [ROSUVASTATIN CALCIUM], the Papp [1] was “permeable”, the Papp [2] was “impermeable” and the Papp B→A at 2 h, 10 µM (P-gp [3]) was 4.6 ×10⁻⁶ cm/s. For the same compound, the Papp [4] was “impermeable”, the Papp B→A at 2 h, 10 µM (MRP2 [5]) was 6.6 ×10⁻⁶ cm/s and the Papp B→A at 2 h, 10 µM (BCRP [6]) was 5.8 ×10⁻⁶ cm/s. The Papp B→A at 2 h, 10 µM [7] was 14.1 ×10⁻⁶ cm/s, the Papp [8] was “impermeable” and the Km at 2 h ([9]; Caco-2) was 98 µM. For the same compound, the Vmax ([9]; caco-2, 2 h) was 137 pmol/min/cm2.

`C[C@]12CC[C@@H]3c4ccc(OS(=O)(=O)O)cc4CC[C@H]3[C@@H]1CCC2=O` [ESTRONE SULFURIC ACID] gave an efflux ratio at 2 h, 10 µM (MRP2 [10]) of 62.2, a Papp B→A at 2 h, 10 µM (P-gp [3]) of 22.9 ×10⁻⁶ cm/s and a Papp A→B at 2 h, 10 µM (BCRP [11]) of 1.03 ×10⁻⁶ cm/s. It also gave a Papp A→B at 2 h, 10 µM [12] of 0.57 ×10⁻⁶ cm/s, a Ratio [13] of 21% and a Ratio [14] of 10.2. The Papp A→B at 2 h, 10 µM (P-gp [15]) was 0.52 ×10⁻⁶ cm/s, the Papp B→A at 2 h, 10 µM (MRP2 [5]) was 33.5 ×10⁻⁶ cm/s and the Papp A→B at 2 h, 10 µM (MRP2 [16]) was 0.54 ×10⁻⁶ cm/s. For the same compound, the Papp B→A at 2 h, 10 µM (BCRP [6]) was 10.5 ×10⁻⁶ cm/s, the Ratio [17] was 128% and the Papp B→A at 2 h, 10 µM [7] was 27.2 ×10⁻⁶ cm/s. The Ratio [18] was 43.6.

In the case of `CC(C)n1c(/C=C/C(O)CC(O)CC(=O)[O-])c(-c2ccc(F)cc2)c2ccccc21.[Na+]` (racemic) [FLUVASTATIN SODIUM], the Papp [1] was “permeable”, the Papp [2] was “impermeable” and the Papp B→A at 2 h, 10 µM (P-gp [3]) was 25.3 ×10⁻⁶ cm/s. For the same compound, the Papp [4] was “impermeable”, the Papp B→A at 2 h, 10 µM (MRP2 [5]) was 48.2 ×10⁻⁶ cm/s and the Papp B→A at 2 h, 10 µM (BCRP [6]) was 57.3 ×10⁻⁶ cm/s. For the same compound, the Papp B→A at 2 h, 10 µM [7] was 96.1 ×10⁻⁶ cm/s and the Papp [8] was “impermeable”.

Compound `O=C1OC(c2ccc(O)c(S(=O)(=O)[O-])c2)(c2ccc(O)c(S(=O)(=O)[O-])c2)c2c(Br)c(Br)c(Br)c(Br)c21.[Na+].[Na+]` [SULFOBROMOPHTHALEIN SODIUM] has an efflux ratio at 2 h, 10 µM (MRP2 [10]) of 2.6, a Papp A→B at 2 h, 10 µM [12] of 0.03 ×10⁻⁶ cm/s and a Papp B→A at 2 h, 10 µM (MRP2 [5]) of 0.9 ×10⁻⁶ cm/s. It also gave a Papp A→B at 2 h, 10 µM (MRP2 [16]) of 0.34 ×10⁻⁶ cm/s, a Ratio [17] of 5% and a Papp B→A at 2 h, 10 µM [7] of 1.45 ×10⁻⁶ cm/s.

With `CC[C@H](C)C(=O)O[C@H]1C[C@@H](C)C=C2C=C[C@H](C)[C@H](CC[C@@H]3C[C@@H](O)CC(=O)O3)[C@H]21` [LOVASTATIN] the Papp [1] was “impermeable”, the Papp [2] was “impermeable” and the Papp [4] was “impermeable”. The Papp [8] was “impermeable”.

In the case of `C[C@H]1O[C@@H](O[C@H]2[C@@H](O)C[C@H](O[C@H]3[C@@H](O)C[C@H](O[C@H]4CC[C@@]5(C)[C@H](CC[C@@H]6[C@@H]5C[C@@H](O)[C@]5(C)[C@@H](C7=CC(=O)OC7)CC[C@]65O)C4)O[C@@H]3C)O[C@@H]2C)C[C@H](O)[C@@H]1O` [DIGOXIN], the efflux ratio at 2 h, 10 µM (MRP2 [10]) was 21.4, the Papp B→A at 2 h, 10 µM (P-gp [3]) was 11.8 ×10⁻⁶ cm/s and the Papp A→B at 2 h, 10 µM (BCRP [11]) was 0.54 ×10⁻⁶ cm/s. It also gave a Papp A→B at 2 h, 10 µM [12] of 1.14 ×10⁻⁶ cm/s, a Ratio [13] of 100% and a Ratio [14] of 17.7. The Papp A→B at 2 h, 10 µM (P-gp [15]) was 1.59 ×10⁻⁶ cm/s, the Papp B→A at 2 h, 10 µM (MRP2 [5]) was 19 ×10⁻⁶ cm/s and the Papp B→A at 2 h, 10 µM (BCRP [6]) was 9.46 ×10⁻⁶ cm/s. The Ratio [17] was 121%, the Papp B→A at 2 h, 10 µM [7] was 20.1 ×10⁻⁶ cm/s and the Ratio [18] was 7.4.
